Ba/F3 V617F tox = reduced viability of JAK2V617F-dependent Ba/F3 cells, primary screen, JAK2V617F inhibitor project, cell-based, Ba/F3 EpoR-JAK2V617F, luminescence | inhibition, % at 5.6 µM | 220,000 tested, 1.1% active | ATP luminescence | AID 1446, 2008;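 active means inhibition above the campaign mean plus 3 SD over all tested compounds, cut at about 24% in these data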;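 further: cytokine-independent growth of Ba/F3 cells driven by EpoR plus mutant JAK2; 0% = DMSO-treated cells and 100% = JAK inhibitor I control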
MT stabilize HCS = microtubule stabilizers in HeLa cells, primary screen, imaging, high-content imaging; 200,000 tested, 0.83% active; % tubulin-high responders, % at 10 µM; AID 2205, 2009; HeLa tubulin immunostaining HCS, 24 h; share of cells brighter than vehicle mean+2SD;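 active means plate Z-score above 3 for both tubulin-high and condensed-nucleus cell shares, with cell loss under 80%, at 10 µM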;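 further: anti alpha tubulin signal scored within the nucleus-defined area of each cell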
APP 5UTR inh = inhibitors of APP translation via 5'UTR reporter, primary screen, APP 5'UTR luciferase, SH-SY5Y cells | SH-SY5Y APP 5'UTR-luciferase reporter, luminescence | inhibition, % at 2 µM | 190,000 tested, 0.82% active | AID 1285, 2008;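 active means inhibition above a set limit, derived from the sample mean plus 3 SD, cut at about 45% in these data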
Lmaj promast = Leishmania major promastigote growth inhibition, primary screen; inhibition, % at 10 µM; Leishmania major promastigotes, resazurin fluorescence viability; 200,000 tested, 9% active; in the data active means inhibition above about 50%;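 further: promastigotes grown with compound for 44 hours at 28 °C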
BaF3 parental = parental Ba/F3 cell viability inhibition, counter-screen for JAK2V617F inhibitor project, murine pro-B, CellTiter-Glo luminescence; CellTiter-Glo ATP luminescence; inhibition, % at 5.6 µM; 220,000 tested, 1.1% active;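 active means inhibition above a per-campaign cutoff, the mean inhibition of all tested compounds plus 3 SD, cut at about 27% in these data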;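 further: 0% = DMSO wells and 100% = JAK Inhibitor I control wells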
bCat nuc transl = modulators of beta-catenin nuclear translocation, primary screen, imaging, HeLa cells, immunofluorescence, high-content; nuclear translocation activity, % at 5 µM; 190,000 tested, 0.3% active; AID 1665, 2009;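 active means nuclear translocation activity above 50% at 5 µM, with a well cell count of 50 or more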;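 further: per-cell ratio of nuclear to cytoplasmic median beta-catenin stain intensity; plate controls were DMSO negative control for no effect and GSK-3 inhibitor IX positive control for full effect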
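Test system: human HeLa cells, native beta-catenin. Compound dosing: 5 µM primary single dose, 0.1% DMSO, 0.02–20 µM confirmation series. Incubation: compound exposure 24 h at 37°C. Detection: beta-catenin immunostaining with DAPI counterstain, 20x imaging, 6 fields/well. Read-out basis: Nuclear/cytoplasmic beta-catenin signal ratio, % activation.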
The depositor's hits bear a star; x = not tested or not shown. Compounds with a hit are over-represented: about 9.6% of the library has one in this group of screens.

SMILES	Ba/F3 V617F tox	MT stabilize HCS	APP 5UTR inh	Lmaj promast	BaF3 parental	bCat nuc transl
CCCCOc1ccc(CN2CCN(CC)CC2)cc1	-3	3	-6	86*	3	-3
CCCCOc1ccc(CC2C(=O)N(C)C(=O)N(C)C2=O)cc1	-2	5	-8	-10	3	-5
CN1CCN(c2ccc(F)cc2N)CC1	-4	4	25	-8	1	1
CCOP(=O)(OCC)C(Cc1ccccc1)NC(C)=O (stereo not given)	-2	x	x	x	-7	0
CC(=O)c1ccc2c(c1)C1C(Cl)C(Sc3ccccc3[N+](=O)[O-])CC1C(c1ccccc1)N2 (stereo not given)	1	4	1	19	-4	-1
CCC(=NCCCN(CC)CC)c1c(O)n(C2CCCCC2)c(=O)[nH]c1=O	3	5	-9	92*	6	-2
CCOC(=O)C1CCN(/C=C2/C(=O)NC(=O)N(Cc3ccco3)C2=O)CC1	3	41*	-5	-3	10	2
O=C(c1cccc([N+](=O)[O-])c1)C12CN3CN(CN(C3)C1)C2	0	5	-5	-5	9	-2
C=C1C(=O)O[C@H]2[C@H]1[C@H](OC(=O)CC(=O)O[C@@H]1C[C@@H](C)[C@@H]3C=CC(=O)[C@@]3(C)[C@H]3OC(=O)C(=C)[C@H]13)C[C@@H](C)[C@H]1C=CC(=O)[C@]12C	x	x	x	x	x	-2
O=C(O)c1cccc2nc3ccccc3nc12	1	6	2	100*	7	-1
CCOC(=O)C(C)(CC)NC(=O)CSP(=S)(OCC)OCC (stereo not given)	-3	2	18	1	2	x
CN1C(=O)CN=C(c2ccccc2)c2cc(Cl)ccc21	-8	x	x	x	-4	-2
Cc1ccccc1Cc1c(C)nc2nc(SCC(=O)N3CCC4(CC3)OCCO4)nn2c1C	-4	3	-15	73*	2	x
CC(=NCCO)c1c(O)n(C)c(=O)n(C)c1=O	2	4	-1	0	4	-6
O=C(COc1ccc(Cl)cc1)N1CCN(Cc2ccc([N+](=O)[O-])cc2)CC1	7	3	17	67*	8	0
CCC(C)N1C(=O)/C(=C\c2ccc(N3CCCCCC3)cc2)C(=O)NC1=S (stereo not given)	-2	2	18	93*	5	1
NC1=Nc2ccccc2Oc2ccccc21	0	2	-14	9	7	x
CCCN(CC#CCO)CCC	1	4	-2	-4	5	3
CCCCCn1c(=O)c(C(=O)Nc2cnccn2)c(O)c2ccccc21	1	6	2	98*	12	2
COc1ccccc1Sc1ccccc1CC(C)N (stereo not given)	-2	3	-15	95*	2	0
CN1CCN(CCOC2c3ccccc3CSc3ccc(Cl)cc32)CC1 (stereo not given)	-1	5	0	99*	10	-1
Cc1cccc(OP(=O)(Nc2ccc(F)cc2)Oc2cccc(C)c2)c1	-3	4	17	28	3	-5
O=C1C2C3CCC(O3)C2C(=O)N1CCO (stereo not given)	-3	x	x	x	-1	0
OCc1cnc[nH]1	-4	4	2	-4	3	x
CCC(C)n1c(C)cc(C(N)=O)c1C (stereo not given)	1	4	-8	-1	8	-4
SMILES	Ba/F3 V617F tox	MT stabilize HCS	APP 5UTR inh	Lmaj promast	BaF3 parental	bCat nuc transl
CCCCn1c(=O)c(C(=O)NCc2ccncc2)c(O)c2ccccc21	-1	2	-6	89*	3	2
COC(=O)c1cccc(N=Cc2c(O)n(Cc3ccc(F)cc3)c(=O)[nH]c2=O)c1	2	x	x	x	1	2
O=C1/C(=C/c2cc([N+](=O)[O-])ccc2Cl)N2CCC1CC2	1	3	-14	74*	2	x
O=C(c1ccccc1)C(CN1CCCC1)c1ccccc1 (stereo not given)	1	6	92*	100*	0	22
O=C(c1ccc2c(c1)ncn2C1CCCCC1)N1CCC2(CC1)OCCO2	4	27*	-13	2	6	3
O=c1c2ccccc2nc(CNCC2CCCO2)n1-c1ccc(F)cc1 (stereo not given)	2	2	-20	1	0	-4
NC(N)=N/N=C/c1ccc(N2CCOCC2)cc1	58*	10*	4	4	72*	2
O=C(c1ccc(Cl)cc1)C1CCCN(Cc2ccon2)C1 (stereo not given)	-2	2	0	-9	8	-2
O=c1c2ccccc2nc(CNc2ccccc2)n1-c1ccccc1	0	x	x	x	0	-1
CN1CCN(Cc2ccc(Br)s2)CC1	-2	4	6	70*	0	x
O=C(Cc1ccccc1)N1CCN(CC2CC3C=CC2C3)CC1 (stereo not given)	0	3	-2	67*	3	-1
c1ccc(-c2nc(N3CCOCC3)s[n+]2-c2ccccc2)cc1	-2	4	-45	-1	2	-1
O=C(COc1ccccc1)N1CCN(C2CC3CCC2C3)CC1 (stereo not given)	-3	2	8	72*	2	-2
CC(=NCc1ccco1)c1c(O)n(Cc2ccccc2)c(=O)[nH]c1=O	-1	3	20	4	2	-4
COc1ccc(NC(=O)N2CCC3(CC2)OCCO3)cc1	2	5	-14	-5	5	0
CCC(C)N1C(=O)/C(=C\c2cc3c4c(c2)CCCN4CCC3)C(=O)NC1=S (stereo not given)	3	5	8	98*	3	16
Clc1ccc2c(c1)C(OC1CN3CCC1CC3)c1ccccc1CS2 (stereo not given)	-1	5	-2	100*	5	2
O=C(c1ccc(-c2ccccc2)cc1)C1CCCN(Cc2ccn[nH]2)C1 (stereo not given)	4	3	-1	98*	9	-1
COc1cccc(C(=O)N2CCC3(CC2)OCCO3)c1	-3	x	x	x	-2	0
COc1cc2c(cc1OC)CN(c1ccc([N+](=O)[O-])c(C(F)(F)F)c1)CC2	2	5	-16	66*	8	-2
CC1CCCCN1C(=O)c1ccc(N2CC3CC(C2)c2cccc(=O)n2C3)c([N+](=O)[O-])c1 (stereo not given)	-6	1	-27	65*	3	-3
